Data from ChEMBL document CHEMBL3414458, “Discovery of novel 2,5-dioxoimidazolidine-based P2X(7) receptor antagonists as constrained analogues of KN62” (J Med Chem, 2015).
Activity calls are given as the source filed them. The rule behind the calls is not given here.

Tests used:
[1] = molecular target: T1, P2X purinoceptor 7 (Homo sapiens) (UniProt Q99572); assay: Competitive antagonist activity at recombinant human P2X7 receptor expressed in HEK293 cells assessed as inhibition of BzATP-induced intracellular ethidium bromide uptake at 0.1 to 1 uM after 2 hrs by fluorescence assay in presence of BzATP; format: cell-based
T1 sequence (whole entry): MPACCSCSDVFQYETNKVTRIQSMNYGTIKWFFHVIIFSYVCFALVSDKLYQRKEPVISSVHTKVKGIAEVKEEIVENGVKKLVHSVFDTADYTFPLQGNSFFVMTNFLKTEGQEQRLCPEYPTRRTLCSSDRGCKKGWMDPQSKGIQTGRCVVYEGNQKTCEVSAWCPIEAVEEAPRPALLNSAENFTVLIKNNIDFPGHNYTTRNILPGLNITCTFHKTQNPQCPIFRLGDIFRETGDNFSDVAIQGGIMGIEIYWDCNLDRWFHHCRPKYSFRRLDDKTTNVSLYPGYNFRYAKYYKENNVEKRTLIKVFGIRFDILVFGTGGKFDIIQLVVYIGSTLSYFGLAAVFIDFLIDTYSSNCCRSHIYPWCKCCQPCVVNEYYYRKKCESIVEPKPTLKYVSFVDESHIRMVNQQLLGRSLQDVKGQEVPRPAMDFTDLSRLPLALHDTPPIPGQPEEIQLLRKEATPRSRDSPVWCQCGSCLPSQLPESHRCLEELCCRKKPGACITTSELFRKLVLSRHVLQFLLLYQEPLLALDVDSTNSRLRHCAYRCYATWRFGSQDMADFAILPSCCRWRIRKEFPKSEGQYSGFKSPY
Method in brief: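 HEK293 cells stably expressing recombinant human P2X7 were stimulated with BzATP, and ethidium ion accumulation was read as the measure of pore activity.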

[2] = molecular target: T2, P2X purinoceptor 1 (Mus musculus) (UniProt P51576); assay: Antagonist activity at recombinant mouse P2X1 receptor overexpressed in Xenopus oocytes assessed as inhibition of ATP-induced ion current at 10 uM preincubated for 20 mins followed by ATP induction by two-electrode voltage clamping method relative to control; format: cell-based
T2 sequence (whole entry): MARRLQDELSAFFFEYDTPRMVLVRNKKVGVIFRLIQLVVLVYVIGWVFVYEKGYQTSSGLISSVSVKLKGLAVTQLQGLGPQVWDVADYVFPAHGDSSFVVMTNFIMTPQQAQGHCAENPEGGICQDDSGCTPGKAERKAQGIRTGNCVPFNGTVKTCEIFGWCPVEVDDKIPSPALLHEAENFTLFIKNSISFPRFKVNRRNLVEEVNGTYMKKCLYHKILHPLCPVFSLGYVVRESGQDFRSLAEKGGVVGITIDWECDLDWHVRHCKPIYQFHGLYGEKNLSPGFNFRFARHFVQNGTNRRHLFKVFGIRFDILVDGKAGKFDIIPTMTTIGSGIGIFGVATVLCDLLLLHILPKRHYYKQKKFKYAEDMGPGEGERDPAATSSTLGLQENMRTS
Method in brief: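 Two-electrode voltage clamp on Xenopus oocytes expressing the receptor after cRNA microinjection. Current was evoked by 2 µM ATP, with test compound at 10 µM.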

Mus musculus [3] = assay: Antiarthritic activity in CII-induced DBA/1J mouse arthritic model assessed as decrease in chronic inflammation at 50 mg/kg, ip measured 10 days post second CII booster by Hematoxylin and eosin staining relative to CII-treated control; format: functional, organism-based; design: dose 50 mg/kg
Method in brief: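 Mouse type II collagen-induced arthritis; 50 mg/kg dosed by injection. Ankle histology was scored as cumulative arthritis injury scores against the vehicle-treated CII group.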

Mus musculus [4] = assay: Downregulation of iNOS expression in ankle tissue of CII-induced DBA/1J mouse arthritic model at 25 to 50 mg/kg, ip measured 10 days post second CII booster by immunoblot analysis; format: functional, organism-based
[5] = molecular target: T3, P2X purinoceptor 7 (Rattus norvegicus) (UniProt Q64663); assay: Antagonist activity at P2X7 receptor in neuropathic rat dorsal horn assessed as inhibition of long term potentiation-induced neropathic pain at 20 uM relative to control; conditions: Dorsal horn of spinal cord
T3 sequence (whole entry): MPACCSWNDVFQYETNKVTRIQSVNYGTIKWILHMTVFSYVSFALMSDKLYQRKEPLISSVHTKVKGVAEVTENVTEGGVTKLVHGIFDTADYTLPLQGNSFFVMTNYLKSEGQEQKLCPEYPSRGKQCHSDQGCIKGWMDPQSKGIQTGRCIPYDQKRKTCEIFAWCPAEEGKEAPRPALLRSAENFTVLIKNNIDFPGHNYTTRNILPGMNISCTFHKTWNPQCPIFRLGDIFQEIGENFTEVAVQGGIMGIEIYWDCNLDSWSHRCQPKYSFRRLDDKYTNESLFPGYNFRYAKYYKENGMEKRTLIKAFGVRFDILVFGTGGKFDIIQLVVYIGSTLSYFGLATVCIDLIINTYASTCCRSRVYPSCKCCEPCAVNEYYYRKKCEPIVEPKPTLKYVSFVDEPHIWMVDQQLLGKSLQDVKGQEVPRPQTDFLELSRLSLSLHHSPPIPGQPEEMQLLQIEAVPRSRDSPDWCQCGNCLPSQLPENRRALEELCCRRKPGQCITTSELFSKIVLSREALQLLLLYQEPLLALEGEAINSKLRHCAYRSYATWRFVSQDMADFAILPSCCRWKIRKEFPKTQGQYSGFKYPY
Method in brief: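 Ex vivo spinal cord preparation: LTP-induced pain signalling recorded in the dorsal horn of neuropathic rats. Pregabalin served as the positive control.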

- inhibition [1]: Active
- inhibition [2]: 16%
- inhibition [5]: 76%
Structure (SMILES): O=C1NC(=O)N(C2CCN(C(=O)c3ccc(Cl)c(C(F)(F)F)c3)CC2)C1Cc1ccc(OS(=O)(=O)c2cccc3cnccc23)cc1 (racemic)
- Activity (Mus musculus [3]): Active
- Activity (Mus musculus [4]): Active
